Assay outcomes as filed in PubChem BioAssay.
G6PDH counter: L. mesenteroides G6PDH inhibitors, counter-screen for G6PDH-coupled screening assays, biochemical, Leuconostoc mesenteroides enzyme. glucose-6-phosphate dehydrogenase [Leuconostoc mesenteroides]. Purified L. mesenteroides G6PDH, diaphorase/resazurin coupled fluorescence, 45 min. inhibition, % at 5 µM. 0.12% of 200,000 active; in the data active = inhibition above about 50%
Diaph inh CS: diaphorase inhibitors and chemical oxidizers, primary screen, counter-screen for diaphorase-coupled primary assays, biochemical, uHTS, resorufin fluorescence. diaphorase resazurin-to-resorufin fluorescence, NADH, 16 min; bacterial (C. kluyveri) enzyme, not human. inhibition, % at 20 µM. 0.69% of 190,000 active;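 active = primary screen inhibition at 20 µM above a set limit, cut at about 50% in these data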;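 also: plate controls were DMSO with full reaction for no effect and wells lacking NADH for full effect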
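material = Clostridium kluyveri diaphorase enzyme | amount = 0.14 U/mL diaphorase, enzyme working solution | schedule = incubation 16 min, room temperature | detection = fluorescence of resorufin formed from resazurin, Ex 544/Em 590 nm | benchmarks = positive control minus NADH, DMSO neutral control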
PfG6PD inh: PfG6PD enzyme inhibitors, primary screen, biochemical, fluorescence intensity, uHTS; 0.78% of 350,000 active; inhibition, % at 20 µM; PfGluPho enzyme, NADPH resazurin-diaphorase fluorescence; glucose-6-phosphate dehydrogenase-6-phosphogluconolactonase (Plasmodium falciparum 3D7);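 active = inhibition reaching at least a set limit at 20 µM in the primary screen, cut at about 59% in these data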;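 also: 0% = DMSO wells with substrate and 100% = DMSO wells lacking glucose-6-phosphate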
HKDC1 inhibitor: HKDC1 hexokinase inhibitors, primary screen, biochemical, fluorescence, uHTS; inhibition, % at 20 µM; Q2TB90; recombinant HKDC1, G6PDH/diaphorase resazurin coupled fluorescence; 0.16% of 340,000 active;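 active = inhibition above about 35% when tested at 20 µM, limit read from the data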;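 also: plate controls were DMSO wells with enzyme for no effect and DMSO wells lacking enzyme for full effect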
Target sequence (Q2TB90 whole entry, looked up): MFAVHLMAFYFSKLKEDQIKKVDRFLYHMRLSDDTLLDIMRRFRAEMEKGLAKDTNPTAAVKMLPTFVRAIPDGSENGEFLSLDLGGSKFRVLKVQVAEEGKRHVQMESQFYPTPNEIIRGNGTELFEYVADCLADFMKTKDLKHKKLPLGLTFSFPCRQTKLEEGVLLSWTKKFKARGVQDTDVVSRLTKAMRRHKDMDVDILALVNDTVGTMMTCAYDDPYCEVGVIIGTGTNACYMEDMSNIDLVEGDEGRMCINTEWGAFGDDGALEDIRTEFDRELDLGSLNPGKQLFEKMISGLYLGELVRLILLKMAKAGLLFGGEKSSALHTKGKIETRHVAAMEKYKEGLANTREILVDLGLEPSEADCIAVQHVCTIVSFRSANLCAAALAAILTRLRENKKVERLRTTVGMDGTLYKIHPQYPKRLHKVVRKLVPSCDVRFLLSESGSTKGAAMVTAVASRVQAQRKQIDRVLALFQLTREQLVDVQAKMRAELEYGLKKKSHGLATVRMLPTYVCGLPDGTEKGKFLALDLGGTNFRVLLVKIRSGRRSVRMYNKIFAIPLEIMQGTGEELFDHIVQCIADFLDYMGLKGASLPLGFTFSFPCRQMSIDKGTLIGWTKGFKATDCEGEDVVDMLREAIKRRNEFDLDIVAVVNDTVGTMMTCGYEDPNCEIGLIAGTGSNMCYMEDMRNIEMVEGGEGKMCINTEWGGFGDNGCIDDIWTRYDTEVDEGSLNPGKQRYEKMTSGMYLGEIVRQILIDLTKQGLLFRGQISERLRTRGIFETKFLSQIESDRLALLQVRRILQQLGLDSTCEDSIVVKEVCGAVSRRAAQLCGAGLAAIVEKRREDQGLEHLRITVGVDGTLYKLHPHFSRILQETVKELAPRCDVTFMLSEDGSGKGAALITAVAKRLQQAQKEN
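Test system: Recombinant HKDC1 (HK5) hexokinase enzyme, produced in-house | Input: HKDC1 at 5 µg/mL | Buffer or medium: Tris pH 8.0 buffer with MgCl2, Tween-20, BSA, BME | Schedule: 90 min reaction incubation at room temperature, dark | Technique: Resazurin-to-resorufin fluorescence via G6PDH and diaphorase coupling, 525/613 nm | Controls: DMSO wells with and without enzyme mix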
Diaphorase act: compounds boosting diaphorase resazurin reduction – biochemical, uHTS, resorufin fluorescence, counter-screen for diaphorase-coupled primary assays, primary screen; Diaphorase/resazurin coupled assay, 16 min; hits give high values; 1 = vehicle wells, 0 = NADH-free wells; activation factor at 20 µM; 0.005% of 190,000 active; AID 1229, 2008;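 active = diaphorase activity raised at least twofold by the compound at 20 µM; inactive = activation factor below 2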
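Test system: Clostridium kluyveri diaphorase, purified enzyme. Buffer or medium: 50 mM HEPES pH 7.4 buffer plus MgCl2 and Tween 20. Also added: 0.114 mM NADH and 0.1 mM resazurin, final amounts. Dosing: compound 20 µM once, DMSO 1%. Schedule: 16 min enzyme reaction, ambient temperature. Detection: fluorescence of resorufin, 544 nm excitation, 590 nm emission.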
PfG6PD confirm: PfG6PD inhibitors, hit retest, confirmation, biochemical, fluorescence intensity, single concentration; 34% of 2,400 active; shares compounds with PfG6PD inh; recombinant PfGluPho, NADPH-diaphorase-resazurin fluorescence; inhibition, % at 20 µM;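 active = inhibition of at least 50% at 20 µM in any single replicate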;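 also: 0% = DMSO with substrate and 100% = DMSO lacking glucose-6-phosphate substrate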
Diaphorase 10uM: diaphorase inhibitors and chemical oxidizers, confirmation, counter-screen for P. falciparum G6PD inhibitor project, biochemical, fluorescence intensity, 10 µM NADPH; shares compounds with PfG6PD inh; diaphorase-coupled resazurin reduction, NADPH 10 uM; inhibition, % at 20 µM; 39% of 820 active; AID 504862, 2011;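 active = average inhibition reaching 50% or more with the compound at 20 µM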;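 also: resorufin red fluorescence formed as diaphorase reduces resazurin using NADPH; 0% = DMSO with enzyme and 100% = DMSO without enzyme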
Diaphorase 30uM: diaphorase inhibitors and chemical oxidizers, confirmation, counter-screen for P. falciparum G6PD inhibitor project, biochemical, fluorescence intensity, 30 µM NADPH. shares compounds with PfG6PD inh. Diaphorase/resazurin coupled assay, resorufin fluorescence. inhibition, % at 20 µM. 29% of 820 active. AID 504863, 2011;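 active = inhibition averaging 50% or more, tested at 20 µM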;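 also: 0% = DMSO with enzyme and 100% = DMSO wells lacking diaphorase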
The depositor's hits bear a star; . = no result given. Hits are enriched below; roughly 1.3% of the tested compounds scored in any of these assays.

SMILES	G6PDH counter	Diaph inh CS	PfG6PD inh	HKDC1 inhibitor	Diaphorase act	PfG6PD confirm	others
Cc1[nH]c2ccccc2c1/C=N/NC(=O)c1cccc(S(=O)(=O)Nc2cccc(C(F)(F)F)c2)c1	9	2	66*	2	1	15
Cc1n[nH]c(C)c1S(=O)(=O)N1CCC(C(=O)Nc2cccc(F)c2)CC1	.	.	-20	-1	.	.
O=C(O)c1cc(S(=O)(=O)N2CCOCC2)ccc1N1CCCCC1	3	3	-8	-2	1	.
CCS(=O)(=O)N1CCN(c2ccc([N+](=O)[O-])c(NC(C)c3ccccc3)c2)CC1 (centres undefined)	7	22	78*	9	0.8	54*	Diaphorase 10uM=34;Diaphorase 30uM=24
O=C1/C(=N\S(=O)(=O)c2cccs2)C([n+]2cccc(Cc3ccccc3)c2)=C([O-])c2ccccc21	.	.	63*	6	.	26
O=C(NC(=S)Nc1ccc(Cl)c(C(=O)O)c1)c1cccc(COc2ccccc2)c1	.	.	-16	1	.	.
Oc1ccc(Nc2ccc3ccccc3c2)cc1	.	.	63*	20	.	29
COc1ccc(N=C2SCC(=O)N2C)cc1	.	.	-7	.	.	.
CCOc1ccccc1NS(=O)(=O)c1cccs1	0	7	99*	-1	0.9	72*	Diaphorase 10uM=68*;Diaphorase 30uM=61*
O=C(Nc1ccccn1)C(=O)Nc1ccccn1	.	.	0	-5	.	.
Cc1ccc(C)c(CN2C(=O)COc3ccc(C(=O)c4ccccc4C(=O)O)cc32)c1	2	25	61*	4	0.7	40
COc1cccc(C(=O)Nc2sc3c(c2C(=O)O)CCCC3)c1	.	.	88*	7	.	41
COc1ccc(Nc2nc3ccccc3n2C)cc1	.	.	6	-3	.	.
Cc1ccc(C(=O)Nc2ccc(O)cc2C(=O)O)cc1	-2	20	66*	0	0.8	39
Cc1ccc(C(=O)Nc2nnc(S(=O)(=O)N3CCC(C)CC3)s2)cc1	.	.	84*	0	.	50*	Diaphorase 10uM=33;Diaphorase 30uM=38
Cc1[nH]n(-c2ccccc2)c(=S)c1C=Nc1cccc([N+](=O)[O-])c1	8	27	110*	2	0.7	48
C[C@H]1C=C(C(=O)NCc2ccccc2)O[C@@H](OCc2ccc(CO)cc2)C1	8	11	-5	-3	0.9	.
Cc1ccc2nc(SCC(=O)c3ccc(Cl)s3)[nH]c2c1	0	9	62*	-3	0.9	5
CS(=O)(=O)c1ccc(N)c(SSc2cc(S(C)(=O)=O)ccc2N)c1	.	.	97*	9	.	99*	Diaphorase 10uM=-29;Diaphorase 30uM=-20
CCS(=O)(=O)CCSc1nc2ccccc2s1	-4	12	11	9	0.9	.
Cc1nc(SCC(=O)Nc2ccc3[nH]c(=O)[nH]c3c2)nc(C)c1C	.	.	64*	0	.	8
O=[N+]([O-])c1cnc(Sc2ccncn2)c([N+](=O)[O-])c1	.	.	80*	.	.	59*	Diaphorase 10uM=9;Diaphorase 30uM=13
O=C(NCc1ccccc1)c1ccc2nc(-c3ccco3)c(-c3ccco3)nc2c1	22	46	44	32	0.5	.
COc1ccccc1N1CCN(C(=O)CSc2nc3ccccc3o2)CC1	3	14	17	5	0.9	.
CCOC(=O)c1cccc(NC(=O)c2cc3ccccc3o2)c1	.	.	19	-5	.	.
SMILES	G6PDH counter	Diaph inh CS	PfG6PD inh	HKDC1 inhibitor	Diaphorase act	PfG6PD confirm	others
CN(Cc1nc(Cc2ccccc2F)no1)CC1(N2CCOCC2)CCCCC1	17	-9	2	-2	1.1	.
COc1ccccc1NC(=O)c1ccc2[nH]c(C)c(C)c2c1	.	.	81*	-4	.	32
CCOC(=O)Cc1csc(SCn2nnc3ccccc3c2=O)n1	25	-5	-5	-3	1	.
COc1cccc(/C=N/NC(=O)CCCc2ccc(OC)c(C)c2)c1	1	20	77*	3	0.8	23
CC(C)(C)c1ccc(C(=O)COC(=O)CN2C(=O)NC3(CCCC3)C2=O)cc1	.	.	17	-4	.	.
O=c1cc(CN2CCN(c3ccc(O)cc3)CC2)nc2scc(-c3ccccc3)n12	10	27	65*	7	0.7	29
O=C(O)CCc1nnc(SCC(=O)Nc2ccc(Br)cc2)[nH]c1=O	0	5	-23	-6	1	.
O=C(Nc1cc(S(=O)(=O)N2CCOCC2)ccc1N1CCCC1)c1ccccc1F	.	.	0	.	.	.
O=C(Nc1sc2c(c1C(=O)O)CCCC2)c1ccc(F)cc1	.	.	93*	6	.	73*	Diaphorase 10uM=55*;Diaphorase 30uM=55*
N#Cc1ccc(-c2nc3ccc(Br)cn3c2Cc2ccccc2)cc1	.	.	89*	.	.	13
Cc1nc2oc3c(NCC4CCCO4)ncnc3c2c2c1COC(C)(C)C2 (centres undefined)	8	18	13	18	0.8	.
COc1cc(CCNC(=O)CCCn2c(=O)c3cccn3c3cccnc32)cc(OC)c1OC	.	.	0	4	.	.
O=C(Nc1ccc(C(=O)N2CCCCC2)cc1)c1cccs1	.	.	-16	-8	.	.
NC(=O)c1c(NC(=O)c2ccc(F)cc2)sc2c1CCC2	.	.	47	-2	.	.
S=c1[nH]nc(-c2ccco2)n1-c1ccccc1Cl	8	16	17	-4	0.8	.
Cc1cc(C)c2c(=O)n(CC(=O)NC3CCCC3)sc2n1	.	.	90*	1	.	73*	Diaphorase 10uM=-32;Diaphorase 30uM=-16
O=C(CN1C(=O)c2ccccc2C1=O)Nc1ccccc1	.	.	-5	-6	.	.
CNc1ccccc(C(=O)/C=C/c2ccccc2OC)c1=O	23	30	52	10	0.7	.
Nc1c(C(=O)N2CCOCC2)sc(=S)n1-c1ccccc1	-25	7	59*	-7	0.9	9
